Data on five molecules can be found in paper PMC12398706 (ACS chemical neuroscience, 2025).

The target of assay [1] is T1, SERT (Homo sapiens, UniProt P31645). The assay is classed as cell-based.
In assay [2] the target is T1, SERT. In words: SERT efflux assay. The class given is cell-based. Conditions: for SERT efflux, single concentration: 10 μM, normalized to vehicle (0.1% DMSO = 0%) and 100 μM PCA = 100%. The procedure, abridged: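 hSERT-N1-pEYFP transfected (0.1 μg/well) into HEK293T cells (DMEM, 10% FBS) at seeding, 24 h before assay. In HBSS with 2 mM MgCl2, 2 mM CaCl2 and 5 mM HEPES at 37 °C, cells were loaded with 40 nM [3H]5-HT for 20 min, washed, then exposed 20 min to test compound (final 10 μM–1 nM, 0.1% DMSO). After washing and NaOH lysis, retained radioactivity was scintillation-counted. EC50/Span came from three-parameter log(agonist)-response fits.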

For assay [3], the target named is T1, SERT. In words: NIMH PDSP radioligand binding, SERT. As to conditions: 10 μM; N = 1 in quadruplicate.
For a further assay, the target named is T2, 5-HT3 receptors (Homo sapiens, UniProt P46098).
T2 sequence (P46098 24-478): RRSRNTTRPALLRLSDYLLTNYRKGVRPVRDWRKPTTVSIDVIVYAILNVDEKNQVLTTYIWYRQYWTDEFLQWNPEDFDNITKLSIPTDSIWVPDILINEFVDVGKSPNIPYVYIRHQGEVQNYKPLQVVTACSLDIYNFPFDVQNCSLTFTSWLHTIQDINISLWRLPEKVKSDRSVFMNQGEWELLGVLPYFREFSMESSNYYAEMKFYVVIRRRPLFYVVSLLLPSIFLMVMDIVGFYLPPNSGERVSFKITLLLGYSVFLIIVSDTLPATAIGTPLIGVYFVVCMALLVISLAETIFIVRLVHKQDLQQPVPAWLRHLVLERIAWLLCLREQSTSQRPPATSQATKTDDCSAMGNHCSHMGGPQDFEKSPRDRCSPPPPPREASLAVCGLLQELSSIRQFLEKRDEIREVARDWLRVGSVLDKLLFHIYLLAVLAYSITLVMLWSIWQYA
As to the kind of experiment: NIMH PDSP radioligand binding, 5-HT3. Conditions: 10 μM; N = 1 in quadruplicate. A digest of the protocol:
(§1)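 Outsourced screen run by the NIMH Psychoactive Drug Screening Program across a broad target panel. Test compound at 10 μM; read-out was % inhibition of binding of a radiolabelled ligand specific to each target. Single experiment (N = 1) run in quadruplicate, with the averaged value reported.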

In the next assay the test system is sigma 1. In words: NIMH PDSP radioligand binding, sigma 1. Conditions: 10 μM; N = 1 in quadruplicate. The procedure, abridged:
as §1

The next assay concerns sigma 2. As to the kind of experiment: NIMH PDSP radioligand binding, sigma 2. As to conditions: 10 μM; N = 1 in quadruplicate. A digest of the protocol:
as §1

Another assay has as its target DAT (Homo sapiens, UniProt Q01959). In words: NIMH PDSP radioligand binding, DAT. As to conditions: 10 μM; N = 1 in quadruplicate. The procedure, abridged:
as §1

In another assay the target is NET (Homo sapiens, UniProt P23975). As to the kind of experiment: NIMH PDSP radioligand binding, NET. As to conditions: 10 μM; N = 1 in quadruplicate. The procedure, abridged:
as §1

The target in another assay is H1 (Homo sapiens, UniProt P35367). As to the kind of experiment: NIMH PDSP radioligand binding, H1. As to conditions: 10 μM; N = 1 in quadruplicate. A digest of the protocol:
as §1

For the next assay, the target named is 5-HT2B (Homo sapiens, UniProt P41595). As to the kind of experiment: NIMH PDSP radioligand binding, 5-HT2B. Conditions: 10 μM; N = 1 in quadruplicate. The procedure, abridged:
as §1

Another assay concerns adrenergic receptors. As to the kind of experiment: NIMH PDSP radioligand binding, adrenergic receptors. As to conditions: 10 μM; N = 1 in quadruplicate. A digest of the protocol:
as §1

The target of the next assay is SERT-PG^601,602AA (Homo sapiens, UniProt P31645, G602A/P601A). As to the kind of experiment: SERT pharmacochaperoning assay. The class given is cell-based. As to conditions: 20 μM, 24 h; normalized to vehicle (0.2% DMSO = 0%) and 20 μM noribogaine = 100%. A digest of the protocol:
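HEK293T cells (DMEM, 10% FBS) were transfected at seeding with the misfolding SERT-PG601,602AA plasmid (0.1 μg/well) and kept overnight at 37 °C, 5% CO2. They were then exposed 24 h to test compound at a final 20 μM (0.2% DMSO) in fresh medium. Four 10-min washes with supplemented HBSS preceded 10-min uptake of 40 nM [3H]5-HT. Cells were washed, lysed in 10 mM NaOH and scintillation-counted.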

Assay [4] addresses T1, SERT. As to conditions: cited from earlier work.
Assay [5] concerns the target T1, SERT. As to conditions: cocaine 10 μM; value taken from a previous report; cited from earlier work.
The next assay relates to serotonin uptake. As to conditions: cited from earlier work.
Assay [6] has as its target T1, SERT. As to conditions: cited from earlier work. The source holds these as a separate data set.
Setting [7] is: concentration-response, compared to UCD0184.

Counter-ions that a name gives are not always drawn. Like-named read-outs stand apart in the source and are kept apart here.

Sequence of 5-HT2B (P41595 whole entry, species assumed): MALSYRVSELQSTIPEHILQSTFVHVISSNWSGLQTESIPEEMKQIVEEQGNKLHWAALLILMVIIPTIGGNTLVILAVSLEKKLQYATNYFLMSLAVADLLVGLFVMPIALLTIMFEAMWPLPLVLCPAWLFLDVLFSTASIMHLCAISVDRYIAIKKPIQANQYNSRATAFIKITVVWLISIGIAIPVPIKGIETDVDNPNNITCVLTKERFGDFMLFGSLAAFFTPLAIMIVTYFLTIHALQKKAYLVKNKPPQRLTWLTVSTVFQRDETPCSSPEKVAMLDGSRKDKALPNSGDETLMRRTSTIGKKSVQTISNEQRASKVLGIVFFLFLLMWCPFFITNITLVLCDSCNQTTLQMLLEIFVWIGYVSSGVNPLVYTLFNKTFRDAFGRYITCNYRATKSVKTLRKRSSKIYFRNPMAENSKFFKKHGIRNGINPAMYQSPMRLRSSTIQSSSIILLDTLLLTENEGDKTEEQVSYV
Sequence of H1 (P35367 whole entry): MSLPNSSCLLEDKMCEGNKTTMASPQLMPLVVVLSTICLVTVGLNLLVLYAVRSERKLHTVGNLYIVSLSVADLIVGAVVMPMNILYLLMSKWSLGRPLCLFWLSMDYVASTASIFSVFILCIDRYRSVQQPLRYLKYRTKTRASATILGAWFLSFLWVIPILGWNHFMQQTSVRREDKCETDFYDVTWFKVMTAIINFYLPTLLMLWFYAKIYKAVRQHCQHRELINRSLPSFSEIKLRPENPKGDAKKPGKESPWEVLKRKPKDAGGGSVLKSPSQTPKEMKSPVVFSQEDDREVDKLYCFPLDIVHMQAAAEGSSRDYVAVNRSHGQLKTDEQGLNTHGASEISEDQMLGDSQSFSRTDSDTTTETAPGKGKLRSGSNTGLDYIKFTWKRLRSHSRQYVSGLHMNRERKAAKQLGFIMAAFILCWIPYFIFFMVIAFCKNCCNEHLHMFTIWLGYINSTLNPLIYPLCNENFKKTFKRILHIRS
Sequence of DAT (Q01959 whole entry, species assumed): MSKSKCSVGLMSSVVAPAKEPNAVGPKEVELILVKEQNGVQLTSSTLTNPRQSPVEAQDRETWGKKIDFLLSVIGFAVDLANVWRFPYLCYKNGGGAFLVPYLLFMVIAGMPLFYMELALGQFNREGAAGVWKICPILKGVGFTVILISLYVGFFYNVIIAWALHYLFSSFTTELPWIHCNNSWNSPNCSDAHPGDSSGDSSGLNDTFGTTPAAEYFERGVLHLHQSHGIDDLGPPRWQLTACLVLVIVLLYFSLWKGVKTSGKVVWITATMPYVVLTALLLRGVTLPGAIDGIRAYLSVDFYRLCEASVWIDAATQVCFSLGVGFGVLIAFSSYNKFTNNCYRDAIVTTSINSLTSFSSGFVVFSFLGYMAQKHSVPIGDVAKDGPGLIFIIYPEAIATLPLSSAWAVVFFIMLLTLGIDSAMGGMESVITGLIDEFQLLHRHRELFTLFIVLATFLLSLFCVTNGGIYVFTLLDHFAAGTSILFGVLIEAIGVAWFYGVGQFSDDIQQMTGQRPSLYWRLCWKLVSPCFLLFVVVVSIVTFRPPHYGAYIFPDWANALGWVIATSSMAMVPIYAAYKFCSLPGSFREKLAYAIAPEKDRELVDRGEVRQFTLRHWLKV
Sequence of NET (P23975 whole entry): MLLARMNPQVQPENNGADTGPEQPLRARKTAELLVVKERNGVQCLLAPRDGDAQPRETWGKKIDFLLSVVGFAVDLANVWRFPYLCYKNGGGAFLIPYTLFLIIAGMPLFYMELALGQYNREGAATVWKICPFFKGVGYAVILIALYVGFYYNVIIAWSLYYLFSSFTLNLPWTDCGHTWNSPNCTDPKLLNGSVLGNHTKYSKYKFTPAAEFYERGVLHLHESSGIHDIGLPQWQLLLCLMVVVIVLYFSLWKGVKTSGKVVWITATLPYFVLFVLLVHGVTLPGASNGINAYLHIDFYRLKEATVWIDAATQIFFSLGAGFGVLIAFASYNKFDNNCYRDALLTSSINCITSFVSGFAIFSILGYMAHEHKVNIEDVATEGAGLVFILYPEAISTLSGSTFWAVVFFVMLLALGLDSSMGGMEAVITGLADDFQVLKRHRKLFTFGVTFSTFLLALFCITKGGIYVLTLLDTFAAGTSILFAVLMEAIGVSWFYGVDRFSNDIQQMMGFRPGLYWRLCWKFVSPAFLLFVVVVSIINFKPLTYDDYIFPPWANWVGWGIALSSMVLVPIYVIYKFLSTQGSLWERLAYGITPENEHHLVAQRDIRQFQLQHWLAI

In the case of `CN1C2C=C(c3c[nH]c4ccc(F)cc34)CC1CC2` (centres unmarked) [UCD0093], the “SERT inhibition potency and efficacy (in words)” value on SERT [1] (setting [7]) is reported as “drastically increased SERT inhibition potency”. Also, the “SERT efflux potency and efficacy (in words)” value at SERT [2] (setting [7]) was “minimal effect on SERT efflux”. Further, the “% inhibition of radioligand binding at SERT (in words)” value on SERT [3] is on record as “substantial binding”. For the same molecule, the “% inhibition of radioligand binding at 5-HT3 (in words)” value on 5-HT3 receptors was “high affinity”. Also, in the assay with sigma 1, the “% inhibition of radioligand binding at sigma 1 (in words)” value is on record as “potent ligands”. Further, the “% inhibition of radioligand binding at sigma 2 (in words)” value in the assay with sigma 2 is on record as “potent ligands”. The “% inhibition of radioligand binding at DAT (in words)” value at DAT is reported as “potent ligands”. The “% inhibition of radioligand binding at NET (in words)” value on NET is “potent ligands”. At H1, the “% inhibition of radioligand binding at H1 (in words)” value is reported as “potent ligands”. Moreover, at 5-HT2B, the “% inhibition of radioligand binding at 5-HT2B (in words)” value was “potent ligands”. The “% inhibition of radioligand binding at adrenergic receptors (in words)” value in the assay with adrenergic receptors is recorded as “potent ligands”.

On to `CN1C2C=C(c3c[nH]c4ccccc34)CC1CC2` (centres unmarked) [UCD0184], for which, at SERT [1], the “SERT inhibition Span (Emax)” value amounted to 105% and the “SERT inhibition, single concentration” value was “near full inhibition”. Further, the EC50 on SERT [1] (read-out: SERT inhibition EC50, concentration-response, HEK293T) was 1100 nM. The “SERT efflux, single concentration” value on SERT [2] (HEK293T) is “appreciable 5-HT efflux”. Moreover, the “type of serotonin releasing agent (SRA): full or partial” value at SERT [2] (SERT-transfected HEK293T cells) is listed as “full”. In addition, the “SERT efflux Span (Emax)” value on SERT [2] (concentration-response, normalized to vehicle 0% and 100 μM PCA 100%) turned out to be 75.1%. Further, the half-maximal effective concentration (EC50) on SERT [2] (read-out: SERT efflux EC50, concentration-response, HEK293T) was 582 nM. Moreover, the “SERT pharmacochaperoning efficacy compared to noribogaine” value on SERT-PG^601,602AA was “did not act as a SERT pharmacochaperone”. Also, the “% inhibition of radioligand binding at SERT (in words)” value at SERT [3] is on record as “substantial binding”. For the same molecule, the “% inhibition of radioligand binding at 5-HT3 (in words)” value on 5-HT3 receptors was “high affinity”. In the assay with sigma 1, the “% inhibition of radioligand binding at sigma 1 (in words)” value was “potent ligands”. Further, the “% inhibition of radioligand binding at sigma 2 (in words)” value in the assay on sigma 2 was “potent ligands”. Further, the “% inhibition of radioligand binding at DAT (in words)” value on DAT is on record as “potent ligands”. Moreover, the “% inhibition of radioligand binding at NET (in words)” value on NET was “potent ligands”. Besides, at H1, the “% inhibition of radioligand binding at H1 (in words)” value is “potent ligands”. Further, the “% inhibition of radioligand binding at 5-HT2B (in words)” value on 5-HT2B is reported as “potent ligands”. For the same molecule, the “% inhibition of radioligand binding at adrenergic receptors (in words)” value with adrenergic receptors is given as “potent ligands”. Also, on SERT [4], the “selectivity for SERT over DAT” value was “approximately 10 fold” and the “selectivity for SERT over NET” value is ~100 fold.

On to `COC(=O)[C@H]1[C@@H](OC(=O)c2ccccc2)C[C@@H]2CC[C@H]1N2C` [cocaine, (−)-cocaine hydrochloride], for which the “SERT inhibition, single concentration” value on SERT [5] is ~ 50%.

With `CN1[C@@H]2C[C@@H](OC(=O)[C@H](CO)c3ccccc3)C[C@H]1[C@@H]1O[C@@H]12` [scopolamine, scopolamine hydrobromide trihydrate, reference compound], at SERT [1], the “SERT inhibition, single concentration” value is listed as “meaningful levels of SERT inhibition”.

Consider `CN1C2CCC1CC(OC(=O)c1ccccc1)C2` (centres unmarked) [tropacocaine], for which the “SERT efflux, single concentration” value on SERT [2] (HEK293T) is reported as “no effect”. Moreover, the “serotonin uptake inhibition activity relative to cocaine (in words)” value in the assay with serotonin uptake is listed as “reduced activity relative to cocaine”. The “SERT binding affinity relative to cocaine (in words)” value at SERT [6] is recorded as “reduced activity relative to cocaine”.

The EC50 is the concentration giving half of the maximal effect.
